{
  "source": "ChEMBL document CHEMBL1128440",
  "about": "(J Med Chem, 1995)",
  "key": {"[1]": {"species_on_record": "Rattus norvegicus", "test": "Tissue biodistribution into estrogen-primed immature female rat ovaries at 1 hr time interval", "type": "ADME, organism-based, Female gonad", "conditions": "in vivo", "how_it_was_run": "(§1)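 Immature female Sprague-Dawley rats (25 days old, ≈50 g, five per time point) primed with estradiol, 5 μg sc daily for 2 days in 50% ethanol/sunflower seed oil, used 24 h after the last injection. The 18F-labeled ligand was given iv by tail vein in 10% ethanol/saline. Decapitated at 1 or 3 h; blood and organs weighed and gamma-counted. Reported as %ID/g ± SD, n = 5.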"}, "[2]": {"species_on_record": "Rattus norvegicus", "test": "Tissue biodistribution into estrogen-primed immature female rat liver at 1 hr low time interval", "type": "ADME, organism-based", "conditions": "in vivo", "how_it_was_run": "as §1"}, "[3]": {"species_on_record": "Rattus norvegicus", "test": "Tissue biodistribution into estrogen-primed immature female rat uterus at 3 hr time interval", "type": "ADME, organism-based", "conditions": "in vivo", "how_it_was_run": "as §1"}, "[4]": {"species_on_record": "Rattus norvegicus", "test": "Tissue biodistribution into estrogen-primed immature female rat kidney at 1 hr blocked time interval", "type": "ADME, organism-based", "conditions": "in vivo", "how_it_was_run": "as §1"}, "[5]": {"species_on_record": "Rattus norvegicus", "test": "Tissue biodistribution into estrogen-primed immature female rat uterus/blood at 1 hr blocked time interval", "type": "ADME, organism-based", "conditions": "in vivo", "how_it_was_run": "as §1"}, "[6]": {"species_on_record": "Rattus norvegicus", "test": "Tissue biodistribution into estrogen-primed immature female rat bone at 1 hr blocked time interval", "type": "ADME, organism-based, Bone element", "conditions": "in vivo", "how_it_was_run": "as §1"}, "[7]": {"species_on_record": "Rattus norvegicus", "test": "Tissue biodistribution into estrogen-primed immature female rat uterus/muscle at 1 hr time interval", "type": "ADME, organism-based", "conditions": "in vivo"}, "[8]": {"molecular_target": "T1, Progesterone receptor (Homo sapiens) (UniProt P06401)", "T1 sequence (whole entry)": "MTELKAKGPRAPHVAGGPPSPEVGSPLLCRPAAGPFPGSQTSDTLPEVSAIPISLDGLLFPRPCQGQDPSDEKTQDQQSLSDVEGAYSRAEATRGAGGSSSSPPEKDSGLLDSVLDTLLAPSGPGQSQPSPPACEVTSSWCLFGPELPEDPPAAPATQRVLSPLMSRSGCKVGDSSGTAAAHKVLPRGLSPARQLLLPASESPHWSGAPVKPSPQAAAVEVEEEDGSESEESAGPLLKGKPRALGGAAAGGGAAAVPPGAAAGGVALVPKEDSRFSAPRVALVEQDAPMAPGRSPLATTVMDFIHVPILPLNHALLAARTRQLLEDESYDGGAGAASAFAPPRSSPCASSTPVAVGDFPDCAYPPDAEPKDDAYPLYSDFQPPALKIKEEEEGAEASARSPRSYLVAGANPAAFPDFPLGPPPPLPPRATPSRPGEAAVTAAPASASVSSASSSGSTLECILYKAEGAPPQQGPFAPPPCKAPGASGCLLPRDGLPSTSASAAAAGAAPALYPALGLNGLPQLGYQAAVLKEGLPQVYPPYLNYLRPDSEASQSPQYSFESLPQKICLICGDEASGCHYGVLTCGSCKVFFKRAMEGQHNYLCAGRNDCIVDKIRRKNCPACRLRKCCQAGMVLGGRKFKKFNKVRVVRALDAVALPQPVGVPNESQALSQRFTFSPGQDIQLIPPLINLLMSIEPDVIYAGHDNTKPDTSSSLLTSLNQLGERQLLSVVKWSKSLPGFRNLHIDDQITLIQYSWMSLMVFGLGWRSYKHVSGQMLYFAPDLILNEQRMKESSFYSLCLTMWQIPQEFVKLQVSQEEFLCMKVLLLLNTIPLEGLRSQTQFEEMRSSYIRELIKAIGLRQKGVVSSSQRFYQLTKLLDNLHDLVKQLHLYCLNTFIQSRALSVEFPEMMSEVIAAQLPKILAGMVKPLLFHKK", "test": "Nonspecific binding affinity against progesterone receptor was estimated relative to compound R5020"}, "[9]": {"species_on_record": "Rattus norvegicus", "test": "Tissue biodistribution into estrogen-primed immature female rat muscle at 1 hr low time interval", "type": "ADME, organism-based", "conditions": "in vivo", "how_it_was_run": "as §1"}, "[10]": {"species_on_record": "Rattus norvegicus", "test": "Tissue biodistribution into estrogen-primed immature female rat muscle at 1 hr blocked time interval", "type": "ADME, organism-based", "conditions": "in vivo", "how_it_was_run": "as §1"}, "[11]": {"species_on_record": "Rattus norvegicus", "test": "Tissue biodistribution into estrogen-primed immature female rat fat at 3 hr time interval", "type": "ADME, organism-based, Adipose tissue", "conditions": "in vivo", "how_it_was_run": "as §1"}, "[12]": {"species_on_record": "Rattus norvegicus", "test": "Tissue biodistribution into estrogen-primed immature female rat uterus at 1 hr low time interval", "type": "ADME, organism-based", "conditions": "in vivo", "how_it_was_run": "as §1"}, "[13]": {"species_on_record": "Rattus norvegicus", "test": "Tissue biodistribution into estrogen-primed immature female rat brain at 3 hr time interval", "type": "ADME, organism-based", "conditions": "in vivo", "how_it_was_run": "as §1"}, "[14]": {"species_on_record": "Rattus norvegicus", "test": "Tissue biodistribution into estrogen-primed immature female rat uterus/blood at 1 hr low time interval", "type": "ADME, organism-based", "conditions": "in vivo", "how_it_was_run": "as §1"}, "[15]": {"species_on_record": "Rattus norvegicus", "test": "Tissue biodistribution into estrogen-primed immature female rat bone at 1 hr time interval", "type": "ADME, organism-based, Bone element", "conditions": "in vivo", "how_it_was_run": "as §1"}, "[16]": {"species_on_record": "Rattus norvegicus", "test": "Tissue biodistribution into estrogen-primed immature female rat blood at 1 hr blocked time interval", "type": "ADME, organism-based", "conditions": "in vivo", "how_it_was_run": "as §1"}, "[17]": {"molecular_target": "T1, Progesterone receptor (Homo sapiens)", "test": "Relative binding affinity against progesterone receptor at 0 degree Celsius determined in a competitive radiometric binding assay (R5020=100%).", "how_it_was_run": "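Competitive radiometric binding at 0 °C against tritium-labeled R5020 as the standard (RBA = 100). Values are the average of two experiments.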"}, "[18]": {"species_on_record": "Rattus norvegicus", "test": "Tissue biodistribution into estrogen-primed immature female rat lung at 1 hr low time interval", "type": "ADME, organism-based", "conditions": "in vivo", "how_it_was_run": "as §1"}, "[19]": {"species_on_record": "Rattus norvegicus", "test": "Tissue biodistribution into estrogen-primed immature female rat fat at 1 hr low time interval", "type": "ADME, organism-based, Adipose tissue", "conditions": "in vivo", "how_it_was_run": "as §1"}, "[20]": {"species_on_record": "Rattus norvegicus", "test": "Tissue biodistribution into estrogen-primed immature female rat muscle at 3 hr time interval", "type": "ADME, organism-based", "conditions": "in vivo", "how_it_was_run": "as §1"}, "[21]": {"species_on_record": "Rattus norvegicus", "test": "Tissue biodistribution into estrogen-primed immature female rat uterus/muscle at 1 hr low time interval", "type": "ADME, organism-based", "conditions": "in vivo", "how_it_was_run": "as §1"}, "[22]": {"species_on_record": "Rattus norvegicus", "test": "Tissue biodistribution into estrogen-primed immature female rat kidney at 1 hr time interval", "type": "ADME, organism-based", "conditions": "in vivo", "how_it_was_run": "as §1"}, "[23]": {"species_on_record": "Rattus norvegicus", "test": "Tissue biodistribution into estrogen-primed immature female rat lung at 1 hr time interval", "type": "ADME, organism-based", "conditions": "in vivo", "how_it_was_run": "as §1"}, "[24]": {"species_on_record": "Rattus norvegicus", "test": "Tissue biodistribution into estrogen-primed immature female rat brain at 1 hr blocked time interval", "type": "ADME, organism-based", "conditions": "in vivo", "how_it_was_run": "as §1"}, "[25]": {"species_on_record": "Rattus norvegicus", "test": "Tissue biodistribution into estrogen-primed immature female rat fat at 1 hr blocked time interval", "type": "ADME, organism-based, Adipose tissue", "conditions": "in vivo", "how_it_was_run": "as §1"}, "[26]": {"species_on_record": "Rattus norvegicus", "test": "Tissue biodistribution into estrogen-primed immature female rat uterus/blood at 3 hr time interval", "type": "ADME, organism-based", "conditions": "in vivo", "how_it_was_run": "as §1"}},
  "data": [
    {"smiles": "CC1(c2ccco2)O[C@@H]2CC3C4CCC5=CC(=O)CC[C@@H]5C4CC[C@]3(C)[C@]2(C(=O)CF)O1", "note": "(stereo partly specified)", "values": [
      {"measurement": "Injected dose/g", "setting": "[1]", "result": 3.04, "unit": "%"},
      {"measurement": "Injected dose/g", "setting": "[2]", "result": 0.68, "unit": "%"},
      {"measurement": "Injected dose/g", "setting": "[3]", "result": 8.65, "unit": "%"},
      {"measurement": "Injected dose/g", "setting": "[4]", "result": 1.84, "unit": "%"},
      {"measurement": "uterus/blood ratio", "setting": "[5]", "result": 2.47},
      {"measurement": "Injected dose/g", "setting": "[6]", "result": 1.29, "unit": "%"},
      {"measurement": "Uterus to muscle uptake ratio", "setting": "[7]", "result": 12.07, "unit": "%"},
      {"measurement": "NSB", "setting": "[8]", "result": 1.09},
      {"measurement": "Injected dose/g", "setting": "[9]", "result": 0.25, "unit": "%"},
      {"measurement": "Injected dose/g", "setting": "[10]", "result": 0.54, "unit": "%"},
      {"measurement": "Injected dose/g", "setting": "[11]", "result": 4.16, "unit": "%"},
      {"measurement": "Injected dose/g", "setting": "[12]", "result": 3.46, "unit": "%"},
      {"measurement": "Injected dose/g", "setting": "[13]", "result": 0.19, "unit": "%"},
      {"measurement": "Injected dose/g", "setting": "[14]", "result": 10, "unit": "%"},
      {"measurement": "Injected dose/g", "setting": "[15]", "result": 1.15, "unit": "%"},
      {"measurement": "Injected dose/g", "setting": "[16]", "result": 0.6, "unit": "%"},
      {"measurement": "RBA", "setting": "[17]", "result": 173},
      {"measurement": "Injected dose/g", "setting": "[18]", "result": 1.23, "unit": "%"},
      {"measurement": "Injected dose/g", "setting": "[19]", "result": 1.86, "unit": "%"},
      {"measurement": "Injected dose/g", "setting": "[20]", "result": 0.2, "unit": "%"},
      {"measurement": "Injected dose/g", "setting": "[21]", "result": 12.09, "unit": "%"},
      {"measurement": "Injected dose/g", "setting": "[22]", "result": 1.59, "unit": "%"},
      {"measurement": "Injected dose/g", "setting": "[23]", "result": 1.92, "unit": "%"},
      {"measurement": "Injected dose/g", "setting": "[24]", "result": 0.49, "unit": "%"},
      {"measurement": "Injected dose/g", "setting": "[25]", "result": 3.48, "unit": "%"},
      {"measurement": "uterus/blood ratio", "setting": "[26]", "result": 71.1}
    ]}
  ]
}
